Screening results as filed in PubChem BioAssay.
Most compounds without a hit are left out; they make up all but 9.5% or so of the library.
HEK293 NFkB inh – lowers PMA/ionomycin-induced NF-kB signal in HEK293 cells; inhibition, % at 3 µM; AID 465; HEK-293 NF-kB luciferase reporter, luminescence; actives 0.21% (n = 62,000);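 active = inhibition above the mean of all tested compounds plus 3 SD, cut at about 40% in these data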;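 also: 0% = stimulated DMSO wells and 100% = 10 µM reference inhibitor 5653914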
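Reagent: PMA plus ionomycin mix as NF-kB-activating stimulus. Assay system: NF-kB luciferase reporter HEK-293 cells. Technique: luminescence from luciferase substrate reagent. Incubation: 1 h compound pre-incubation, 16 h PMA/ionomycin at 37 °C. Benchmarks: DMSO only as uninhibited control, 10 µM reference inhibitor as full inhibition. Repeats: tested once.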
M1 antag – antagonists of rat M1 muscarinic receptor. P08482. CHO-M1 cells, Fluo-4 calcium, ACh EC80 antagonist mode; stronger effect = lower value. B-score at 10 µM. actives 3.4% (n = 64,000);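 active = calcium fluorescence response, raw or row-and-column corrected B-score, differing from the plate sample mean either way at a set confidence level, mostly lower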
M1 agonist – activates the M1 muscarinic receptor | CHO-M1 cells, Fluo-4 calcium fluorescence, agonist mode; stronger effect = higher value | B-score at 10 µM | actives 3% (n = 64,000);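 active = fluorescence rise, raw or as B-score row- and column-corrected plate score, outside the 99.7% band of its plate's samples, either direction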
D1 mod – D1 dopamine receptor (human) allosteric modulation | HEK293 D1, CRE-luciferase, dopamine EC30 potentiation; actives deviate in either direction | actives 5.9% (n = 58,000) | P21728 | B-score at 10 µM | AID 641;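 active = luminescence count or its row- and column-corrected plate score outside the 99.7% band of the plate's sample wells, on either side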
Target sequence (P21728 whole entry, looked up): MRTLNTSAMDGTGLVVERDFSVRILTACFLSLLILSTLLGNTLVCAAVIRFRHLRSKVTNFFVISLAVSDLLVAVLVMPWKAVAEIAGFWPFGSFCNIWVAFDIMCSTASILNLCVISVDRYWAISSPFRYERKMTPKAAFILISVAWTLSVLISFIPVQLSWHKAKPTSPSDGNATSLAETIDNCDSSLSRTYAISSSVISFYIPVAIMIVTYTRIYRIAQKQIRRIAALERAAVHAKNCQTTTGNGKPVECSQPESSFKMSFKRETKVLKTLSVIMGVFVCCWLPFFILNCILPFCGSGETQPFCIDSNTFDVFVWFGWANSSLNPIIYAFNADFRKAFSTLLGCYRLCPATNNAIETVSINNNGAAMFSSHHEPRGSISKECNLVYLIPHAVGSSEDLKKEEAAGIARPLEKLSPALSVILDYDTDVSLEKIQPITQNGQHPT
Jurkat viability – cytotoxic compounds reducing Jurkat cell viability | Jurkat E6.1 viability, ATP luminescence, 48 h | inhibition, % at 4 µM | actives 1.2% (n = 56,000) | AID 463;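 active = inhibition above the mean inhibition of all tested compounds plus 3 SD, cut at about 28% in these data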
mHtt clearance – compounds clearing mutant huntingtin protein. HeLa Exon1htt(103Q)mCFP, aggregate imaging; zero = plate's median compound well. actives 0.42% (n = 47,000). inhibition, % at 1.5 µM;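 active = inhibition of aggregate fluorescence above about 70%, also judged a hit by eye on the cell image, limit read from the data, passing the limit was not always enough; inconclusive = no rule stated for this call; inactive = not judged a hit on image review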;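 also: cells exposed to compound for three days before fixation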
M1 agonist conf – confirmation of rat M1 muscarinic receptor agonists. fluorescence change (max-min) at 10 µM. CHO-M1 cells, Fluo-4 calcium fluorescence, agonist mode; actives lie on both sides. shares compounds with M1 agonist. actives 19% (n = 1,700);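 active = fluorescence change differs from the solvent-only DMSO control mean at a set confidence level in both duplicate runs; inconclusive = differs from solvent-only control mean in just one of two runs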;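 also: an EC20 dose of acetylcholine follows compound addition during the same imaging run; raw fluorescence intensity difference in instrument units with no normalization to controls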
M4 agonist ctr – counter-screen for M1 agonists: activity at rat M4 receptor; shares compounds with M1 agonist; CHO M4/Gqi5 cells, Fluo-4 calcium fluorescence, agonist mode; actives lie on both sides; fluorescence change (max-min) at 10 µM; actives 9% (n = 1,700); AID 1741;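 active = fluorescence change differing from the plate's solvent-only control wells at 99.7% confidence in both duplicates, whether higher or lower; inconclusive = differs from solvent controls in only one of two duplicates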
The depositor's hits bear a star; u = inconclusive; x = no result shown.

SMILES | HEK293 NFkB inh | M1 antag | M1 agonist | D1 mod | Jurkat viability | mHtt clearance | M1 agonist conf | M4 agonist ctr
O=C(CSCc1ccc(Cl)cc1)N/N=C/c1ccc(Cl)cc1Cl | x | x | x | x | x | 9 | x | x
CCc1c(C)nc2ncnn2c1N1CCCC(C(=O)NCCc2ccccc2)C1 (centres undefined) | 0 | -0.41 | -0.11 | 0.14 | x | x | x | x
COc1ccc(S(=O)(=O)N(CCc2ccccc2)CC(=O)NC(C)C)cc1 | x | x | x | x | x | 31 | x | x
CC1(C)Cc2c(C#N)c(N3CCOCC3)nc(-c3ccccc3)c2CO1 | x | -1.7 | 4 | x | x | 29 | x | x
COc1cc(NC(=O)c2cccc3c2C(=O)N(Cc2cccnc2)C3)cc(OC)c1OC | 58* | -0.94 | 3.2* | 2.3 | -6 | x | -18 | -24
CCC(=O)Nc1ccc(Cl)c(NC(=O)C(C)C)c1 | 9 | -0.12 | -0.15 | -0.055 | -7 | x | x | x
CCOC(=O)CSc1nc(N)c(C#N)c(CC(C)C)c1C#N | 3 | -0.0097 | 0.0055 | 0.35 | -2 | -39 | x | x
CCCCOc1[nH]c2nc(-c3ccco3)n(Cc3ccco3)c(=N)c2c1C#N | -4 | -0.032 | 15* | 1.1 | 5 | 50 | 18 | 6.2
CCCc1nc(NCc2ccccn2)c2nnn(Cc3ccccc3F)c2n1 | x | x | x | x | x | 38 | x | x
COc1ccc(CCNC(=O)CSc2nnc(-c3ccc(F)cc3)o2)cc1OC | 13 | -0.0069 | 0.84 | 1.3 | 14 | -2 | x | x
COc1ccc(OC)c(C(=O)CN2CCN(S(=O)(=O)c3ccc(Br)cc3)CC2)c1 | 18 | 0.41 | 28* | x | -7 | x | -25 | -21
CCc1noc(C)c1C(=O)Nc1sc(C(=O)N(C)C)c(C)c1C(=O)OC | 15 | 0.98 | -0.93 | 0.72 | -6 | x | x | x
CNC(=O)c1ccc(-c2sc3nc(N4CCOCC4)c4c(c3c2N)CCCC4)o1 | 11 | -1.1 | 5.8* | -1.1 | -2 | 28 | -3.7 | -69*
CCCc1nc(SCC(=O)N2CCCc3ccccc32)c2c(=O)n(C)c(=O)n(C)c2n1 | 4 | -1.4* | 2.9* | x | -3 | 27 | u | -37
CCOC(=O)C1CCN(c2c(N3CCCC(C(=O)OCC)C3)c(=O)c2=O)CC1 (centres undefined) | 5 | -0.13 | 27* | 0.042 | -2 | -153 | 38 | u
CCN1C(=O)c2cccc3c(S(=O)(=O)Nc4ccc(OC)cc4OC)ccc1c23 | 8 | -1.3 | 5.3* | -1 | 5 | -37 | -17 | -18
CCCS(=O)(=O)c1nc(S(=O)(=O)c2ccc(C)cc2)c(NCCCN2CCOCC2)s1 | 12 | 0.017 | 2.5* | x | 1 | x | -14 | u
COc1ccc(-c2cc(C(F)(F)F)n3ncc(C(=O)NCc4ccco4)c3n2)cc1 | 17 | -0.69 | 2.9* | 0.4 | -2 | 29 | 10 | 4.9
CC1(C)CC(=O)C2=C(C1)N(c1cccc(O)c1)C1=C(C2)C(=O)CC(C)(C)C1 | 21 | -0.53 | 22* | 5.6* | 5 | x | 221* | 170*
CCOc1ccc(OCc2ccc(C(=O)N3CCCC3)o2)cc1 | -11 | 0.56 | 0.33 | 0.37 | 3 | 7 | x | x
CN(Cc1ccccc1)C(=O)C1CCCN(Cc2ccc(Cl)cc2)C1 (centres undefined) | x | x | x | x | x | 49 | x | x
CC1(C)Cc2c(C#N)c(N3CCOCC3)nc(Cc3ccccc3)c2CO1 | x | -0.73 | 4.2* | x | x | -7 | -6.5 | u
C=CCn1c(=O)/c(=C/c2ccc(O)cc2)s/c1=C(/C#N)c1nnc2n1CCCCC2 | 16 | -0.69 | 43* | 1.9 | -2 | x | 90* | u
CCOC(=O)N1CCN(c2c(NCCCN(CC)CC)c(=O)c2=O)CC1 | x | x | x | x | x | 12 | x | x
CCOc1ncccc1C(=O)Nc1cccc(C(=O)Nc2cccc(S(=O)(=O)CCO)c2)c1 | 5 | -0.58 | 10* | -2.4 | 9 | -59 | -13 | -20
SMILES | HEK293 NFkB inh | M1 antag | M1 agonist | D1 mod | Jurkat viability | mHtt clearance | M1 agonist conf | M4 agonist ctr
C=C(C)Cn1c(=O)c2c(nc3n2CCN3c2cccc(Cl)c2C)n(C)c1=O | 12 | -1.6 | 3* | -0.14 | 6 | x | -12 | -32
CN1CCC(NC(=O)c2cccs2)CC1 | 12 | -0.054 | 6.6* | -1.4 | 7 | 56 | -17 | u
CCOC(=O)c1c(C)[nH]c(C(=O)O)c1C | 1 | 0.34 | -0.027 | -0.21 | 4 | x | x | x
COc1cccc(=O)c2c(C)oc(C)c12 | 10 | 0.71 | 44* | -0.18 | -12 | u | 536* | 502*
COc1ccc(CNC2CC(=O)N(C)C2=O)cc1 (centres undefined) | -5 | 0.22 | 3.4* | -0.7 | 0 | x | -14 | -50
CC(C)(C)C(=O)Nc1ccc(N2CCCC2)cc1 | x | x | x | x | x | 28 | x | x
COc1ccc(Cl)cc1CN1CCN(c2nc(C)cc(C)c2C#N)CC1 | 16 | 0.0097 | 7.4* | 0.41 | 0 | -17 | 21 | 5.9
COc1ccc(Nc2nc(N)nc(CN3CCc4ccccc4C3)n2)cc1 | 12 | 0.072 | -0.15 | 2.3 | 10 | x | x | x
c1ccc2[nH]c(-c3ccnc4ccccc34)nc2c1 | -7 | -0.99 | 2.4* | -2.1 | -2 | x | -11 | -34
N=C1C(c2ccc(Br)cc2)=C(O)C2CCc3ccccc3N12 (centres undefined) | 4 | 0.21 | -0.16 | -0.36 | 4 | x | x | x
COc1ccc(OC)c(NC(=O)C2CCCN(S(=O)(=O)c3cccc4cccnc34)C2)c1 (centres undefined) | 20 | -1.7 | 5* | 1.9 | -6 | x | -33* | -48
CCOC(=O)c1sc2nc3n(c(=O)c2c1C)CCC(C)CC3 (centres undefined) | 9 | 0.029 | 1.2 | 1.9 | 1 | 27 | x | x
O=C(NCCS(=O)CCNC(=O)C(F)(F)F)C(F)(F)F | 4 | -0.52 | 0.92 | -0.27 | -7 | 11 | x | x
CCOC(=O)c1c(C)c(-c2ccccc2)n(CC(=O)N2CCCC2)c1C | 14 | -0.33 | -0.51 | 0.79 | 1 | -1 | x | x
CCN(CC)c1ccc2cc(C(=O)Nc3ccccn3)c(=O)oc2c1 | x | -4.6* | 353* | x | x | x | 964* | 1294*
O=c1[nH]c2ccccc2n1Cc1ccc(Cl)cc1 | x | x | x | x | x | 21 | x | x
COc1ccc(CCC(=O)NCCc2cn3c(C)csc3n2)cc1 | 6 | 0.07 | -0.3 | 0.71 | 1 | x | x | x
Cc1cccn2c(=O)c3cc(C(=O)NCc4ccco4)c(=N)n(CCc4ccccc4)c3nc12 | 29 | -6.2* | 5.3* | -0.79 | 16 | x | 31 | -28
COc1ccc(S(=O)(=O)NCCc2csc(-c3cccnc3)n2)cc1 | x | x | x | x | x | -49 | x | x
